# Source: ChEMBL document CHEMBL1125346, “Guanidinophenyl-substituted enol lactones as selective, mechanism-based inhibitors of trypsin-like serine proteases” (J Med Chem, 1992)
# Columns and labels:
# [1] = biological target: Chymotrypsinogen A (Bos taurus) (UniProt P00766); assay: Time for which maximum percent inhibition persists was determined against alpha-chymotrypsin (17 nM); format: functional
# Outline: (§1)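 Enzyme incubated with excess lactone added from DMSO stock (final 10% DMSO); aliquots over 2 h diluted into substrate: chymotrypsin Suc-AAPF-pNA 315 µM, pH 7.2, 410 nm; t-PA Spectrozyme t-PA 0.2 mM, Tris-imidazole pH 8.4, 405 nm; HNE MeO-Suc-AAPV-pNA 150 µM, pH 7.4, 410 nm; plasmin Ts-GPK-pNA 157.4 µM, pH 7.8, 404 nm; thrombin Ts-GPR-pNA 75 µM, pH 8.0, 408 nm; trypsin Z-VGR-pNA 155 µM, pH 7.2, 404 nm. Activity given relative to a no-lactone control. Some runs used a 10-min substrate-free delay after dilution. ∞ means no recovery over 2 h.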
# [2] = biological target: Chymotrypsinogen A (Bos taurus) (UniProt P00766); assay: Time to reach maximum percent inhibition by the compound was determined against alpha-chymotrypsin (17 nM); format: functional
# Outline: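 α-Chymotrypsin with excess lactone (DMSO, 10% final) was sampled over 2 h into Suc-Ala-Ala-Pro-Phe-pNA (315 μM) in 0.2 M phosphate, pH 7.2. Absorbance at 410 nm gave the remaining activity versus a control without lactone. Minutes to maximal inhibition were taken.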
# [3] = biological target: Chymotrypsinogen A (Bos taurus) (UniProt P00766); assay: Maximum percent inhibition by the compound was determined against Chymotrypsinogen (17 nM); outline: as §1
# [4] = biological target: T1, Neutrophil elastase (Homo sapiens) (UniProt P08246); assay: Maximum percent inhibition by the compound was determined against human neutrophil elastase HNE(66 nM); outline: as §1
# T1 sequence (whole entry): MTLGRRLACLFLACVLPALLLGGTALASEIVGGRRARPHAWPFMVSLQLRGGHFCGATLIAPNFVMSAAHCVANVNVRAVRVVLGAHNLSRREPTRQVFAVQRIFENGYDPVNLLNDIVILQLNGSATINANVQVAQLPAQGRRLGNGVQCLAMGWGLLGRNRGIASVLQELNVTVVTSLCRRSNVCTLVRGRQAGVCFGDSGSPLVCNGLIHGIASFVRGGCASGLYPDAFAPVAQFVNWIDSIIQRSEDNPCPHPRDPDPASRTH
# [5] = biological target: T1, Neutrophil elastase (Homo sapiens); assay: Time for which maximum percent inhibition persists was determined against human neutrophil elastase HNE(66 nM); format: functional; outline: as §1
# [6] = biological target: T1, Neutrophil elastase (Homo sapiens); assay: Time to reach maximum percent inhibition by the compound was determined against human neutrophil elastase HNE(66 nM); format: functional
# Outline: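 HNE was incubated with excess lactone in 10% final DMSO. Aliquots drawn during 2 h went into MeO-Suc-Ala-Ala-Pro-Val-pNA (150 μM) in 0.1 M phosphate, 0.5 M NaCl, pH 7.4, read at 410 nm. Activity was set relative to a lactone-free control, and the time (min) to peak inhibition was noted.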
# [7] = biological target: Plasminogen (Homo sapiens) (UniProt P00747); assay: Time to reach maximum percent inhibition by the compound was determined against plasmin(625 nM); format: functional
# Outline: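 Plasmin plus excess lactone (10% final DMSO) was sampled over 2 h into Ts-Gly-Pro-Lys-pNA (157.4 μM) in 0.05 M phosphate, pH 7.8. The slope at 404 nm, relative to an enzyme-only control, gave residual activity. Minutes needed to reach maximal inhibition were reported.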
# [8] = biological target: Plasminogen (Homo sapiens) (UniProt P00747); assay: Substrate binding constant against plasmin
# Outline: (§2)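 Competitive substrate assay: lactone (DMSO, final 10% v/v) and chromogenic substrate combined in buffer, enzyme added, absorbance followed to steady state. Turnover-corrected semilog plot gives kobs; I0 vs I0/kobs replot (eq 6) with separately determined Km yields Ki and ka. Where no burst was seen, Ki was estimated from Km(app) replots using 15-s initial velocities. Buffers and substrates as in incubation assay.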
# [9] = biological target: Plasminogen (Homo sapiens) (UniProt P00747); assay: Second order rate constant against plasmin; outline: as §2
# [10] = biological target: Plasminogen (Homo sapiens) (UniProt P00747); assay: Time for which maximum percent inhibition persists was determined against plasmin(625 nM); * =no enzyme activity was recovered over 2 h; format: functional; outline: as §1
# [11] = biological target: Plasminogen (Homo sapiens) (UniProt P00747); assay: Maximum percent inhibition by the compound was determined against plasmin(625 nM); outline: as §1
# [12] = biological target: Plasminogen (Homo sapiens) (UniProt P00747); assay: Acylation rate constant against plasmin; outline: as §2
# [13] = biological target: Tissue-type plasminogen activator (Homo sapiens) (UniProt P00750); assay: Maximum percent inhibition persists was determined against Tissue plasminogen activator (19.4 nM); outline: as §1
# [14] = biological target: Tissue-type plasminogen activator (Homo sapiens) (UniProt P00750); assay: Time for which maximum percent inhibition persists was determined against Tissue plasminogen activator (19.4 nM); format: functional; outline: as §1
# [15] = biological target: Tissue-type plasminogen activator (Homo sapiens) (UniProt P00750); assay: Time to reach maximum percent inhibition by the compound was determined against Tissue plasminogen activator (19.4 nM); format: functional
# Outline: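 Tissue plasminogen activator was exposed to excess lactone (10% final DMSO). Over 2 h, aliquots were diluted into Spectrozyme t-PA (0.2 mM) in Tris-imidazole, I 0.3, pH 8.4. Hydrolysis at 405 nm gave residual activity relative to an enzyme-only control. The time (min) to reach maximal percent inhibition was recorded.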
# [16] = biological target: Prothrombin (Homo sapiens) (UniProt P00734); assay: Time for which maximum percent inhibition persists was determined against thrombin (1.93 nM); format: functional; outline: as §1
# [17] = biological target: Prothrombin (Homo sapiens) (UniProt P00734); assay: Time to reach maximum percent inhibition by the compound was determined against thrombin (1.93 nM); format: functional
# Outline: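 Thrombin was incubated with excess lactone (DMSO, 10% final). Aliquots over 2 h were diluted into Ts-Gly-Pro-Arg-pNA (75 μM) in 0.05 M phosphate, 0.01 M EDTA, 10 g/L PEG 8000, 10 mg/L aprotinin, pH 8.0, and read at 408 nm against a no-lactone control. Time to maximal inhibition was recorded.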
# [18] = biological target: T2, Serine protease 1 (Bos taurus) (UniProt P00760); assay: Second order rate constant against trypsin; outline: as §2
# T2 sequence (whole entry): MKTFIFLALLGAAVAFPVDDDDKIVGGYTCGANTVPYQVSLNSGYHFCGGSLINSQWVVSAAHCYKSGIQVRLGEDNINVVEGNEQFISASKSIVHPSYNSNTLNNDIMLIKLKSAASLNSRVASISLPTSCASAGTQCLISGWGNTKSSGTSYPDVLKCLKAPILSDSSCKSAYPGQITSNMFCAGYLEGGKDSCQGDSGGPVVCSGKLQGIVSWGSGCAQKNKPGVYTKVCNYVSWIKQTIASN
# [19] = biological target: Prothrombin (Homo sapiens) (UniProt P00734); assay: Maximum percent inhibition by the compound was determined against thrombin (1.93 nM); outline: as §1
# [20] = biological target: T2, Serine protease 1 (Bos taurus); assay: Maximum percent inhibition by the compound was determined against trypsin (14.6 nM); outline: as §1
# [21] = biological target: T2, Serine protease 1 (Bos taurus); assay: Acylation rate constant against trypsin; outline: as §2
# Serine protease 1 = biological target: T3, Serine protease 1 (Bos taurus, UniProt P00760); assay: Decylation rate constant against trypsin
# T3 sequence (P00760 whole entry): T2 sequence (whole entry)
# Outline: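 Trypsin incubated 30–45 min with excess lactone (same I0/E0 as incubation assay). Free inhibitor removed by two 1-h centrifugations at 0 °C. Activity recovery followed at room temperature against an inhibitor-free control carried through the same treatment; kd is the slope of ln remaining activity vs time. Substrate Z-Val-Gly-Arg-pNA 155 µM, 0.2 M phosphate pH 7.2, 404 nm.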
# [22] = Ratio of initial inhibitor concentration to initial Chymotrypsinogen concentration
# Outline: (§3)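 Ratio I0/E0 of lactone to enzyme in the 2-h incubation assay; lactone added from DMSO stock to buffered enzyme (final 10% DMSO).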
# [23] = Ratio of initial inhibitor concentration to initial HNE concentration; outline: as §3
# [24] = Ratio of initial inhibitor concentration to initial Plasmin concentration; outline: as §3
# [25] = Ratio of initial inhibitor concentration to initial t-PA concentration; outline: as §3
# [26] = Ratio of initial inhibitor concentration to initial thrombin concentration; outline: as §3
# [27] = Ratio of initial inhibitor concentration to initial trypsin concentration; outline: as §3
# [28] = Ratio of initial inhibitor concentration to initial urokinase concentration; outline: as §3
# [29] = biological target: T4, Urokinase-type plasminogen activator (Homo sapiens, UniProt P00749)
# [30] = biological target: T4, Urokinase-type plasminogen activator; remark: listed apart in the source
# [31] = biological target: T4, Urokinase-type plasminogen activator; remark: listed apart in the source
# [32] = biological target: T4, Urokinase-type plasminogen activator; assay: Substrate binding constant against Urokinase
# Chain of Tissue-type plasminogen activator (Homo sapiens) (P00750 36-562 limits assumed): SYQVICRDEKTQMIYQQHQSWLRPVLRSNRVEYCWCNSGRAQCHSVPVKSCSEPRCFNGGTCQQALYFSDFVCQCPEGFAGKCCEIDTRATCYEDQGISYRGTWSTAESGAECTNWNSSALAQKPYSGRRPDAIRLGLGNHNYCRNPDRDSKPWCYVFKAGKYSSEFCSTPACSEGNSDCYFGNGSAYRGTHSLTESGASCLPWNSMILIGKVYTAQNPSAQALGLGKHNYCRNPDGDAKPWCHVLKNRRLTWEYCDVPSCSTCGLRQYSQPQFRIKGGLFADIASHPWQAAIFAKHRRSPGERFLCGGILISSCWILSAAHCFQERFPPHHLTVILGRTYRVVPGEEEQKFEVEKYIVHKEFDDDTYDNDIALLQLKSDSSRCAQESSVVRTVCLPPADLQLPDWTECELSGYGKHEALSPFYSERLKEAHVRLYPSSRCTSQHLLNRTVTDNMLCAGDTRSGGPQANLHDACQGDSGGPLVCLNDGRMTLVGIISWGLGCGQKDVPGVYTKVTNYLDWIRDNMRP
# Chain of Plasminogen (Homo sapiens) (P00747 97-580 limits assumed): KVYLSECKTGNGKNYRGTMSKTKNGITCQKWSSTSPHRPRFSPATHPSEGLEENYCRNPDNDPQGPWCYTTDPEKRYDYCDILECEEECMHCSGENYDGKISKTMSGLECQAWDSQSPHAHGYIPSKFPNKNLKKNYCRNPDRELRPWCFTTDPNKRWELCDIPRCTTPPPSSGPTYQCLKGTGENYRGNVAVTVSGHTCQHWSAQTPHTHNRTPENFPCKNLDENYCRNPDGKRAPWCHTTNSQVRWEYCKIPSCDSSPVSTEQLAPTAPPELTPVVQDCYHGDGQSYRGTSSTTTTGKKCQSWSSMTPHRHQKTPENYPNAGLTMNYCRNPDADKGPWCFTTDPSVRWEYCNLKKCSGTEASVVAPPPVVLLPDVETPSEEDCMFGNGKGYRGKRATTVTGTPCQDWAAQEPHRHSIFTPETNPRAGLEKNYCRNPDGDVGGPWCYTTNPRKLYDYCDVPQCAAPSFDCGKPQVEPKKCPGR
# Chain of Plasminogen (Homo sapiens) (P00747 581-810 limits assumed): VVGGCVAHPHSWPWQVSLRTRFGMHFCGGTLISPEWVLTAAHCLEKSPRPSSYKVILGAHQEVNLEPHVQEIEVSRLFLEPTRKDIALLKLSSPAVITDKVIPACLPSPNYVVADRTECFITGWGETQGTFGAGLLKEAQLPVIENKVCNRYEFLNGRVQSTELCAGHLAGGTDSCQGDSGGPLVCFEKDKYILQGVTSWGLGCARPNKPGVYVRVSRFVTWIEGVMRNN
compound,measurement,setting,value
N=C(N)Nc1ccc(C2CC(=O)O/C(=C/I)C2)cc1 (stereo not drawn),TIME,[1],0.25 h
same,TIME,[2],0 h
same,inhibition,[3],47%
same,inhibition,[4],67%
same,TIME,[5],0.25 h
same,TIME,[6],0.25 h
same,TIME,[7],1 h
same,Ks,[8],11 µM
same,Rate,[9],0.9 ka/Ks
same,TIME,[10],No enzyme activity
same,inhibition,[11],97%
same,Ka,[12],11 min⁻¹
same,inhibition,[13],22%
same,TIME,[14],0.25 h
same,TIME,[15],0 h
same,TIME,[16],0 h
same,TIME,[17],1.5 h
same,Rate,[18],0.13 ka/Ks
same,inhibition,[19],38%
same,inhibition,[20],99%
same,Ka,[21],0.54 min⁻¹
same,Kd,Serine protease 1,0.00033 s⁻¹
same,Ratio,[22],118 Io/Eo
same,Ratio,[23],36 Io/Eo
same,Ratio,[24],16 Io/Eo
same,Ratio,[25],100 Io/Eo
same,Ratio,[26],518 Io/Eo
same,Ratio,[27],86 Io/Eo
same,Ratio,[28],50 Io/Eo
same,Ks,[29],7.83 µM
same,Rate,[30],0.33 ka/Ks
same,Ka,[31],2.61 min⁻¹
same,Ks,[32],7.83 µM
